Experiments:
Norovirus = experiment: Antiviral activity against Norovirus infected in human HG23 cells assessed as inhibition of viral replication after 24 hrs by RT-PCR analysis; format: functional; settings: HG23, 24 h, read-out: ED50 (the source's name)
How it was run: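 Norwalk virus replicon-bearing HG23 cells were used one day after seeding, at 80-90% confluence. They were exposed to a range of compound concentrations from 0 (DMSO mock) to 10 µM. NV genome levels were quantified by real-time qRT-PCR. ED50 was taken as the concentration that lowered NV genome levels by 50%.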

[1] = Therapeutic index, ratio of TD50 for human HG23 cells to ED50 for Norovirus; format: cell-based; settings: read-out: Ratio TD50/ED50
How it was run: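 TI was taken as TD50 over ED50, both measured in HG23 replicon cells. For ED50, one-day-old cells at 80-90% confluence were treated with 0 (mock, DMSO) to 10 µM, and replicon genome levels were quantified by real-time qRT-PCR at 48 h. For TD50, cells were treated with 0 to 200 µM and read with a cytotoxicity kit at 48 h.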

[2] = Cytotoxicity against human HG23 cells after 48 hrs; format: cell-based; settings: read-out: TD50
How it was run: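 HG23 cells (Norwalk virus replicon-harboring) were exposed to a concentration series from 0 (mock, DMSO) to 200 µM. Viability was read with a commercial cell cytotoxicity assay kit after 48 h of treatment, and the median toxic dose (TD50) was calculated from it.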

| Compound | EC50 (Norovirus) [µM] | selectivity ratio [1] | CC50 at 48 h [2] [µM] |
| --- | --- | --- | --- |
| Cc1cc2c(c(=O)o1)C=C1CC[C@H](C(C)CNC(=O)c3ccnc4ccccc34)C[C@@H]1O2 (stereo not given in full) | 5.5 | 18.8 | 104 |
| Cc1cc2c(c(=O)o1)C=C1CC[C@H](C(C)CNCc3ccc4ncccc4c3)C[C@@H]1O2 (stereo not given in full) | 8.1 |  |  |
| Cc1cc(CNCC(C)[C@H]2CCC3=Cc4c(cc(C)oc4=O)O[C@H]3C2)c2ccccc2n1 (mixture of isomers) | 8.2 |  |  |
| CC(=O)OCc1cc(CNCC(C)[C@H]2CCC3=Cc4c(cc(C)oc4=O)O[C@H]3C2)c2ccccc2n1 (mixture of isomers) | 9.7 |  |  |
| Cc1cc2c(c(=O)o1)C=C1CC[C@H](C(C)CNCc3cc(CO)nc4ccccc34)C[C@@H]1O2 (mixture of isomers) | 9.5 |  |  |
| Cc1cc2c(c(=O)o1)C=C1CC[C@H](C(C)CNCc3cc(C4OCOCO4)nc4ccccc34)C[C@@H]1O2 (mixture of isomers) | 8.4 |  |  |
| Cc1cc2c(c(=O)o1)C=C1CC[C@H](C(C)CNCc3cc(C)c4ccccc4n3)C[C@@H]1O2 (mixture of isomers) | 5.3 | > 40 | > 200 |
| Cc1ccc2nccc(CNCC(C)[C@H]3CCC4=Cc5c(cc(C)oc5=O)O[C@H]4C3)c2c1 (mixture of isomers) | 3.4 | 18 | 61.2 |
| Cc1ccc2nc(CNCC(C)[C@H]3CCC4=Cc5c(cc(C)oc5=O)O[C@H]4C3)ccc2c1 (mixture of isomers) | 8.1 | 10.3 | 83.7 |
| Cc1cc2c(c(=O)o1)C=C1CC[C@H](C(C)CNCc3ccnc4c3ccc3ccccc34)C[C@@H]1O2 (mixture of isomers) | 5.3 | > 40 | > 200 |
| Cc1cc2c(c(=O)o1)C=C1CC[C@H](C(C)CN)C[C@@H]1O2 (mixture of isomers) | > 10 |  | > 200 |
| Cc1cc2c(c(=O)o1)C=C1CC[C@H](C(C)CNCc3cccnc3)C[C@@H]1O2 (mixture of isomers) | 4.1 | > 50 | > 200 |
| Cc1cc2c(c(=O)o1)C=C1CC[C@H](C(C)CNCc3ccncc3)C[C@@H]1O2 (mixture of isomers) | 9.6 |  |  |
| Cc1cc2c(c(=O)o1)C=C1CC[C@H](C(C)CNCc3ccc4ccccc4n3)C[C@@H]1O2 (mixture of isomers) | 3.4 | > 58.8 | > 200 |
| Cc1cc2c(c(=O)o1)C=C1CC[C@H](C(C)CNCc3ccnc4ccccc34)C[C@@H]1O2 (mixture of isomers) | 2.4 | 40.2 | 96.4 |
| Cc1cc2c(c(=O)o1)C=C1CC[C@H](C(C)CNCc3cccc4cccnc34)C[C@@H]1O2 (mixture of isomers) | > 10 | > 16 | > 160 |

Source: ChEMBL document CHEMBL2021817, “Synthesis and anti-norovirus activity of pyranobenzopyrone compounds” (Bioorg Med Chem Lett, 2012)
